The campaign covered roughly 20,000 compounds. About 25 (0.1%) were called active.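 How the source made its calls: active means mean replicate protection from cytokine-induced ATP loss at least 50% and at least 75% of replicates each reaching 50%; inconclusive means meets only one of the two criteria, mean or replicate share; inactive means fails both the mean and replicate share criteria.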 The full list was thinned out, with actives kept by preference.
Assay: protection of INS-1E cells from cytokine death, primary screen, ATP luminescence, single point (AID 488910)
Details: INS-1E cytokine-induced death, 48 h, at 10 µM, active compounds read high, normalised: neutral wells 0, positive control 100
Method in brief: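 assay system = INS-1E rat insulinoma cells | amount = 8000 cells per well | medium = phenol-red-free RPMI with 5% fetal bovine serum | doses = one compound concentration, pin transfer | timing = 48 h cytokine plus compound treatment, 10 min reagent incubation | also added = IL-1β, TNF-α and IFN-γ cytokine mix | signal = CellTiter-Glo luminescence measuring cellular ATP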

Row | Structure (SMILES) | protection from cytokine-induced ATP loss
1 | Cc1ccc(S(=O)(=O)Nc2ccc3c(c2)C(=O)N([C@H](C)CO)C[C@H](C)[C@@H](CN(C)C(=O)NC(C)C)OCCCC[C@@H](C)O3)cc1 | 12.2% (inactive)
2 | Cc1ccc(S(=O)(=O)N(C)C[C@H]2Oc3ccc(NS(=O)(=O)c4ccccc4)cc3CC(=O)N([C@@H](C)CO)C[C@H]2C)cc1 | -6.07% (inactive)
3 | COc1ccc(NC(=O)N(C)C[C@@H]2Oc3c(NC(=O)C4CCOCC4)cccc3C(=O)N([C@H](C)CO)C[C@@H]2C)cc1 | 5.6% (inactive)
4 | COc1cc(/C=C/C=N/NC(=O)CCCCCC(=O)Nc2ccccc2O)ccc1O | -1.89% (inactive)
5 | C[C@@H]1CCCCO[C@H](CN(C)C(=O)c2ccccc2)[C@@H](C)CN([C@H](C)CO)C(=O)c2cc(NC(=O)Nc3cccc4ccccc34)ccc2O1 | -1.39% (inactive)
6 | C[C@@H]1CCCCO[C@H](CN(C)S(=O)(=O)c2ccccc2)[C@@H](C)CN([C@H](C)CO)C(=O)c2cc(NC(=O)Nc3ccc(F)cc3)ccc2O1 | -6.46% (inactive)
7 | C[C@@H]1CN([C@H](C)CO)C(=O)c2cccc(NC(=O)Nc3ccc4c(c3)OCO4)c2O[C@@H]1CN(C)Cc1ccccc1 | -9.92% (inactive)
8 | COc1ccc(NC(=O)N(C)C[C@H]2Oc3ccc(NC(=O)NC(C)C)cc3CC(=O)N([C@H](C)CO)C[C@H]2C)cc1 | 14% (inactive)
9 | COc1ccc(NC(=O)Nc2cccc3c2O[C@H](CN(C)S(=O)(=O)c2ccc(F)cc2)[C@H](C)CN([C@H](C)CO)C3=O)cc1 | -2.75% (inactive)
10 | CC(C)NC(=O)N(C)C[C@H]1Oc2c(NC(=O)C3CCCCC3)cccc2C(=O)N([C@@H](C)CO)C[C@H]1C | 10.6% (inactive)
11 | C[C@@H]1CN([C@H](C)CO)C(=O)Cc2cc(NC(=O)Nc3ccc(C(F)(F)F)cc3)ccc2O[C@@H]1CN(C)S(=O)(=O)c1ccccc1 | -5.63% (inactive)
12 | Cc1ccc(S(=O)(=O)Nc2ccc3c(c2)CC(=O)N([C@H](C)CO)C[C@@H](C)[C@H](CN(C)Cc2ccc(C(F)(F)F)cc2)O3)cc1 | 4.83% (inactive)
13 | C[C@H]1CN([C@@H](C)CO)C(=O)c2cc(NC(=O)Cn3cnnn3)ccc2O[C@H]1CN(C)Cc1ccc(C(=O)O)cc1 | 1.96% (inactive)
14 | C[C@@H]1CN([C@@H](C)CO)C(=O)c2cccc(NC(=O)Nc3ccc(F)cc3)c2O[C@@H]1CN(C)C(=O)Nc1ccccc1 | 7.56% (inactive)
15 | C[C@H]1CN([C@@H](C)CO)C(=O)Cc2cc(NC(=O)Nc3cccc4ccccc34)ccc2O[C@@H]1CN(C)S(=O)(=O)c1cn(C)cn1 | 4.42% (inactive)
16 | C[C@@H]1CN([C@@H](C)CO)C(=O)Cc2cc(NS(=O)(=O)c3ccc(F)cc3)ccc2O[C@@H]1CN(C)S(=O)(=O)c1cccs1 | 4.79% (inactive)
17 | C[C@@H]1CN([C@H](C)CO)C(=O)c2cccc(NS(=O)(=O)c3ccc(F)cc3)c2O[C@@H]1CN(C)S(=O)(=O)c1ccc(Cl)cc1 | 0.697% (inactive)
18 | COc1ccc(NC(=O)N(C)C[C@@H]2Oc3ccc(NC(=O)Nc4ccccc4)cc3CC(=O)N([C@H](C)CO)C[C@@H]2C)cc1 | 9.6% (inactive)

Row | Structure (SMILES) | protection from cytokine-induced ATP loss
19 | C[C@@H]1CN([C@@H](C)CO)C(=O)c2cc(NC(=O)CCN3CCOCC3)ccc2O[C@H]1CN(C)C(=O)NC1CCCCC1 | 5.18% (inactive)
20 | CC(C)NC(=O)Nc1ccc2c(c1)C(=O)N([C@@H](C)CO)C[C@@H](C)[C@H](CN(C)Cc1ccc(-c3ccccc3)cc1)O2 | -8.83% (inactive)
21 | C[C@@H]1CN([C@@H](C)CO)C(=O)Cc2cc(NS(=O)(=O)c3cccs3)ccc2O[C@@H]1CN(C)S(=O)(=O)c1ccc(F)cc1 | 4.38% (inactive)
22 | COc1ccc(CN(C)C[C@H]2Oc3c(NS(=O)(=O)c4ccccc4)cccc3C(=O)N([C@@H](C)CO)C[C@H]2C)cc1 | 2.69% (inactive)
23 | C[C@H]1CN([C@@H](C)CO)C(=O)c2cccc(NC(=O)NC3CCCCC3)c2O[C@H]1CN(C)CC1CCCCC1 | -14.4% (inactive)
24 | Cc1noc(C)c1NC(=O)N(C)C[C@@H]1Oc2c(NC(=O)C3CCCCC3)cccc2C(=O)N([C@H](C)CO)C[C@@H]1C | 10.1% (inactive)
25 | C[C@H]1CN([C@@H](C)CO)C(=O)c2cccc(NC(=O)Nc3ccccc3)c2O[C@H]1CN(C)S(=O)(=O)c1ccc(Cl)cc1 | -12.7% (inactive)
26 | C[C@@H]1CN([C@@H](C)CO)C(=O)Cc2cc(NS(=O)(=O)c3cccs3)ccc2O[C@@H]1CN(C)C(=O)Nc1ccc(C(F)(F)F)cc1 | -9.39% (inactive)
27 | Cc1ccc(S(=O)(=O)Nc2ccc3c(c2)C(=O)N([C@H](C)CO)C[C@H](C)[C@H](CN(C)Cc2ccccc2)OCCCC[C@@H](C)O3)cc1 | -2.3% (inactive)
28 | Cc1noc(C)c1NC(=O)Nc1ccc2c(c1)CC(=O)N([C@H](C)CO)C[C@@H](C)[C@@H](CN(C)Cc1ccc(C(F)(F)F)cc1)O2 | 10.5% (inactive)
29 | C[C@@H]1CN([C@H](C)CO)C(=O)Cc2cc(NC(=O)C3CCCCC3)ccc2O[C@@H]1CN(C)Cc1ccc(C(F)(F)F)cc1 | -23.1% (inactive)
30 | C[C@H](CO)N1C[C@H](C)[C@H](CN(C)S(C)(=O)=O)Oc2c(NC(=O)c3ccc(-c4nccs4)cc3)cccc2C1=O | -1.51% (inactive)
31 | COc1ccc(NC(=O)N(C)C[C@@H]2Oc3c(NS(C)(=O)=O)cccc3C(=O)N([C@H](C)CO)C[C@H]2C)cc1 | 3.08% (inactive)
32 | C[C@H](CO)N1C[C@H](C)[C@H](CN(C)Cc2ccccc2)Oc2ccc(NC(=O)CCCCCC(=O)Nc3ccccc3N)cc2C1=O | -0.781% (inactive)
33 | COc1ccc(NC(=O)N(C)C[C@@H]2Oc3c(NS(=O)(=O)c4ccc(OC)cc4)cccc3C(=O)N([C@H](C)CO)C[C@@H]2C)cc1 | 8.49% (inactive)
34 | COc1ccc(NC(=O)Nc2ccc3c(c2)C(=O)N([C@H](C)CO)C[C@H](C)[C@H](CN(C)C(=O)Nc2c(C)noc2C)OCCCC[C@@H](C)O3)cc1 | 12% (inactive)
35 | COc1cc(/C=N\NC(=O)CCCCCCC(=O)NO)c(Br)cc1O | 77.6% (active)
36 | C[C@@H]1CN([C@H](C)CO)C(=O)c2cc(NS(=O)(=O)c3cn(C)cn3)ccc2O[C@H]1CN(C)S(=O)(=O)c1ccc(Cl)cc1 | 0.346% (inactive)

Reference: PubChem BioAssay AID488910 (Broad Institute, 2010)
